Data on one molecule can be found in ChEMBL document CHEMBL2021781, “Dual targeting of histone deacetylase and topoisomerase II with novel bifunctional inhibitors” (J Med Chem, 2012).

Active and inactive are the calls of the source. The rule behind the calls is not given here.

Data set [1] is described as follows: Drug uptake in human A549 cell perinuclear region at 1 uM after 4 hrs by confocal microscopic analysis. The data set is classed as ADME, cell-based. Particulars: a549, 4 h. Summed up:
(§1)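 Cells plated on glass coverslips 24 h ahead, then given fresh media with compound at 1 μM for 4 h. After a PBS wash, coverslips were mounted and intracellular distribution imaged by confocal microscopy, excitation 488 nm. Done in DU-145 cells, with A549 lung tumor cells also examined.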

The target of data set [2] is T1, Histone deacetylase (Homo sapiens) (UniProt Q13547+O15379+Q9UBN7+Q92769+Q9UQL6+Q8WUI4+Q9BY41+Q96DB2+P56524+Q9UKV0+Q969S8). Put plainly: Inhibition of HDAC in human DU145 cells assessed as histone H4 acetylation after 24 hrs by Western blot analysis. The data set is classed as cell-based. Particulars: DU-145. Put shortly: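 DU-145 cells passaged 24 h before dosing, then exposed 24 h to compound in growth medium (final DMSO 0.1%); controls received 0.1% DMSO. Lysed in RIPA with protease inhibitors at 4°C, cleared at 14,000 × g. Protein quantified against BSA, boiled, transferred to nitrocellulose. Probed for acetyl-H3, acetyl-H4 and p21waf1 with actin loading control; read by near-infrared scanning at 700/800 nm.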
Background: A western blot detects proteins with antibodies after separation by electrophoresis.

For data set [3], the target named is T1, Histone deacetylase (Homo sapiens). Put plainly: Inhibition of HDAC in human DU145 cells assessed as upregulation of p21 expression at 5 times IC50 concentration after 4 hrs by Western blot analysis relative to control. As to conditions: DU-145. The data set is classed as cell-based. Put shortly:
(§2)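 Lysed in RIPA with protease inhibitors, cleared 14,000 RPM at 4°C. Immunoblotted, probing acetylated versus total tubulin; p21 also checked. Near-infrared detection at 700/800 nm.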

Another data set deals with SK-MES-1. Put plainly: Antiproliferative activity against human SKMES1 cells after 72 hrs by MTS assay. The data set is classed as functional, cell-based. As to conditions: SK-MES-1, 72 h.
Data set [4] concerns the target T2, Protein deacetylase HDAC6 (Homo sapiens) (UniProt Q9UBN7).
T2 sequence (whole entry): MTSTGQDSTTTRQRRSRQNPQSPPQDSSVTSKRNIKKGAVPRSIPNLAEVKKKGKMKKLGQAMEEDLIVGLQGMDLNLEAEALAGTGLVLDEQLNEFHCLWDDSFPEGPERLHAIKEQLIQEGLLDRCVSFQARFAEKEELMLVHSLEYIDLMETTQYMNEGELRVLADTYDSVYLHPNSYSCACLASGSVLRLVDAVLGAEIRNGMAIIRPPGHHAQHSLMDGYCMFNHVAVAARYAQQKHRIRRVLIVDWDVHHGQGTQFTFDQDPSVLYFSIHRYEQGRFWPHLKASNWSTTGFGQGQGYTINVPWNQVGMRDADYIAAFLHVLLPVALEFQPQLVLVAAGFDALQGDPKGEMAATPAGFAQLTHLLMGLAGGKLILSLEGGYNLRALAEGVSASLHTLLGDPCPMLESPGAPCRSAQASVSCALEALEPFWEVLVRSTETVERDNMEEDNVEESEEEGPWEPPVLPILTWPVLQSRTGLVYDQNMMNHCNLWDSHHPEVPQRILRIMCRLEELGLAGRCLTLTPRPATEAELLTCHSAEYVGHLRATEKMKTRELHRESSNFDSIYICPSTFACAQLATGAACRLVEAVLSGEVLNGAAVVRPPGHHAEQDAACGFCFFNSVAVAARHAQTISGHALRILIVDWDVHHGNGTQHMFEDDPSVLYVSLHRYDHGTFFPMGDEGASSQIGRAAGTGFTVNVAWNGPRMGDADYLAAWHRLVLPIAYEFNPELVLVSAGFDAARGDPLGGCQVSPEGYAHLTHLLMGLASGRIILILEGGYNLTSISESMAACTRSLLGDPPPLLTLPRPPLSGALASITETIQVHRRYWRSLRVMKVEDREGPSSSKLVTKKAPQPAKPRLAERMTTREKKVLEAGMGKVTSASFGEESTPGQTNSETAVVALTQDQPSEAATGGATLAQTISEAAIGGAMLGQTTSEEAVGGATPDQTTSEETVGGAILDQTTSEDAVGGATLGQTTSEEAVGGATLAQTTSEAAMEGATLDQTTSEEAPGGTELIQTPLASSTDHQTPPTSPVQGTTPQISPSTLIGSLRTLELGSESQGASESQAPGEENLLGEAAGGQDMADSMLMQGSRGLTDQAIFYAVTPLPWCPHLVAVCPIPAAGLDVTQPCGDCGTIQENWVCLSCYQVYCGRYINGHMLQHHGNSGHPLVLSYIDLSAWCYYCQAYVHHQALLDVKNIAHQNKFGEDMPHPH
Put plainly: Inhibition of HDAC6-mediated tubulin acetylation in human DU145 cells at 90 nM after 4 hrs by Western blot analysis. The data set is classed as cell-based. Particulars: DU-145. Summed up:
(§3)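 DU-145 cells passaged 24 h before dosing, then treated 4 h, with no more than 0.1% DMSO including controls. Lysis in RIPA buffer with protease inhibitors, protein quantified against a BSA standard, SDS-PAGE and transfer. Blots probed with rabbit anti-tubulin and mouse anti-acetyl tubulin, read by near-infrared imaging at 700/800 nm.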

Data set [5] addresses T1, Histone deacetylase (Homo sapiens). Particulars: DU-145, 0.5 to 1 uM.
Another data set addresses Histone deacetylase 1 (Homo sapiens, UniProt Q13547). Put plainly: Inhibition of HDAC1 in human HeLa cell nuclear extract using Fluor de Lys as substrate after 15 mins by fluorometric analysis.
Data set [6] is described as follows: Drug uptake in human A549 cell cytosol at 1 uM after 4 hrs by confocal microscopic analysis. The format is ADME, cell-based. Put shortly:
as §1

The target of data set [7] is T3, Protein deacetylase HDAC6 (Homo sapiens, UniProt Q9UBN7).
T3 sequence (Q9UBN7 whole entry): T2 sequence (whole entry)
Put plainly: Inhibition of HDAC6 in human HeLa cell nuclear extract using Fluor de Lys as substrate after 15 mins by fluorometric analysis.

Data set [8] has as its target T1, Histone deacetylase (Homo sapiens). Put plainly: Inhibition of HDAC in human DU145 cells assessed as upregulation of p21 expression at IC50 concentration after 4 hrs by Western blot analysis relative to control. As to conditions: DU-145. The data set is classed as cell-based. Summed up:
as §2

In data set [9] the target is T2, Protein deacetylase HDAC6 (Homo sapiens). Put plainly: Inhibition of HDAC6-mediated tubulin acetylation in human DU145 cells at 130 nM after 4 hrs by Western blot analysis. The format is cell-based. Particulars: DU-145. Put shortly:
as §3

In a further data set the test system is MCF7. Put plainly: Antiproliferative activity against human MCF7 cells after 72 hrs by MTS assay. The data set is classed as functional, cell-based. Particulars: MCF7, 72 h. Background: Tetrazolium assays rely on reduction of a dye to a coloured formazan, in cell work by metabolically active cells.
Data set [10] in a line: Drug uptake in human DU145 cell cytosol at 1 uM after 4 hrs by confocal microscopic analysis. The data set is classed as ADME, cell-based, DU-145. Put shortly: as §1
Data set [11] concerns the target DNA topoisomerase 2-alpha (Homo sapiens) (UniProt P11388). Put plainly: Inhibition of topoisomerase 2 in human DU145 cells assessed as stabilization of enzyme-DNA cleavage complex at 130 nM after 30 mins by immunoblot analysis relative to control. The data set is classed as cell-based. Particulars: DU-145. Put shortly: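 DU-145 cells dosed 30 min or 72 h; controls given 0.1% DMSO. 72 h samples equalized to the 30 min cell count before lysis in 1% sarkosyl. Lysates spun on a CsCl gradient at 31,000 RPM, room temperature, 12 h. Fractions holding Topo II–DNA complexes found by A260, slot-blotted onto nitrocellulose, and immunoblotted for Topo II.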

Data set [12] in a line: Drug uptake in human DU145 cell perinuclear region at 1 uM after 4 hrs by confocal microscopic analysis. The data set is classed as ADME, cell-based. As to conditions: du-145, 4 h. Summed up: as §1

Sequence of Histone deacetylase 1 (Q13547 whole entry): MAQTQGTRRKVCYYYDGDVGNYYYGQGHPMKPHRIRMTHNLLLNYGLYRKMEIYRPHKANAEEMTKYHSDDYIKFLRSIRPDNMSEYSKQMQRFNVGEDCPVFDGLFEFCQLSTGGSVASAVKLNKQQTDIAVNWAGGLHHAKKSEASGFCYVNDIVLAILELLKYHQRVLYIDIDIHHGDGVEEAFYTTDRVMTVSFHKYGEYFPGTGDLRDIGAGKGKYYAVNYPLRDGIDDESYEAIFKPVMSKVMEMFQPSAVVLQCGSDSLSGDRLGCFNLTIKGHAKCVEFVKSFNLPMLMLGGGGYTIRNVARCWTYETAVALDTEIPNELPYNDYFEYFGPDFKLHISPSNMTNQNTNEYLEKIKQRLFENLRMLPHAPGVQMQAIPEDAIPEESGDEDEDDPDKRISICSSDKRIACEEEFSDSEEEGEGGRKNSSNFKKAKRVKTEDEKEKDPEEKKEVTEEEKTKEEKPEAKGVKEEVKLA
Sequence of DNA topoisomerase 2-alpha (Homo sapiens) (P11388 whole entry): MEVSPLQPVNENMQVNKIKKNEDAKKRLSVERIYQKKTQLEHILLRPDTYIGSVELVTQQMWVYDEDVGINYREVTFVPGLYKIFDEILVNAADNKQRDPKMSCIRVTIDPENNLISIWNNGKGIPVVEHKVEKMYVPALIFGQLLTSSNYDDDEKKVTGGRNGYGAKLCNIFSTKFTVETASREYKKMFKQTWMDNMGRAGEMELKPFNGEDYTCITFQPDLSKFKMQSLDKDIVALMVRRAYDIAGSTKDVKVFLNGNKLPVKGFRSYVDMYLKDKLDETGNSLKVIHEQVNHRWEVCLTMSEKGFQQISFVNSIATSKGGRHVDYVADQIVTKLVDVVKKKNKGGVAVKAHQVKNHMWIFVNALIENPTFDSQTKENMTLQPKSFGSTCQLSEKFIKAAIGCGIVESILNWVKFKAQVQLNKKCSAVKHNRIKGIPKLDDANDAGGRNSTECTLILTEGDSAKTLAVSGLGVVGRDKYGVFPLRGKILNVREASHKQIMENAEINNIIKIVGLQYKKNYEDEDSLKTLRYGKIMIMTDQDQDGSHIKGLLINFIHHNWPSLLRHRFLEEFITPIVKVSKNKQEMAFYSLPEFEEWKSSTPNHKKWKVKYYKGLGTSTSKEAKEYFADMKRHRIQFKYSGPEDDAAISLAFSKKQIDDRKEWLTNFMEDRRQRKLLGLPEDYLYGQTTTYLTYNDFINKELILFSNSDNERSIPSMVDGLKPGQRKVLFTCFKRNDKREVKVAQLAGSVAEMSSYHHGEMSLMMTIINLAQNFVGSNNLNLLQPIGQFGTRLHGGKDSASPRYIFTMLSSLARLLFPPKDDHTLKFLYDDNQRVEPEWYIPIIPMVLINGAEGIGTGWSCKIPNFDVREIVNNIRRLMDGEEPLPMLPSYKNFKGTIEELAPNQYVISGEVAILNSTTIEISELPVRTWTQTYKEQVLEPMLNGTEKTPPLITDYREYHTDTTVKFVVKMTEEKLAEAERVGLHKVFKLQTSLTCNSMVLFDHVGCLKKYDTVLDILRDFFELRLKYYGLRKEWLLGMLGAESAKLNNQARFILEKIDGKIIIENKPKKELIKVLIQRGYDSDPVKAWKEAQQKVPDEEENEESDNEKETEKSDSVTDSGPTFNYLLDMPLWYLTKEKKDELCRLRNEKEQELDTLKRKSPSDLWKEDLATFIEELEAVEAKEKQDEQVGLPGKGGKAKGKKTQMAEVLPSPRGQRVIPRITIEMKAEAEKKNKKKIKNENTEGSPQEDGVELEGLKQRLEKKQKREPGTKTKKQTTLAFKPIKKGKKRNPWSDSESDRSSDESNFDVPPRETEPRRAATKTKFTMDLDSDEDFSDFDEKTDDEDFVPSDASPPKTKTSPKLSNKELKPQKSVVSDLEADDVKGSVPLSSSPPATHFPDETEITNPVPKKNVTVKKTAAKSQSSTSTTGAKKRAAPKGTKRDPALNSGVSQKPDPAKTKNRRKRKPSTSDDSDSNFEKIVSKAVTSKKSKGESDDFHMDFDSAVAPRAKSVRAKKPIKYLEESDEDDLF

A word on the IC50: it is the concentration that inhibits the measured activity by half. A high value points to weaker potency in that assay. With `COc1cccc2c1C(=O)c1c(O)c3c(c(O)c1C2=O)C[C@@](O)(C(C)=O)C[C@@H]3O[C@H]1C[C@H](NCc2ccc(NC(=O)CCCCCCC(=O)NO)cc2)[C@H](O)[C@H](C)O1`, the Drug uptake result in data set [1], in data set [6], in data set [10] and in data set [12] was “Active” in each case. In [2], the inhibition result is “Dose-dependent effect”. The outcome in data set [3] and in data set [8] was inactive. Also, the IC50 was found to be 470 nM in the data set with SK-MES-1, 47 nM against Histone deacetylase 1, 20 nM in [7] and 990 nM in the data set with MCF7. The inhibition entry in data set [4] and in data set [9] was “Active” each time. Besides, the inhibition entry in data set [5] and in [11] was “inactive” throughout.
